Measurements taken from the RNAGym collection of RNA variant scans (doi:10.1126/science.aae0568).
Variants at the floor of the assay were thinned out.

B1: tRNA (parent)
chain: GUUCCGUUGGCGUAAUGGUAACGCGUCUCCCUCCUAAGGAGAAGACUGCGGGUUCGAGUCCCGUACGGAACG

Variants of: B1
Assay: yeast fitness relative to wild type (ratio to wild type); higher = fitter; tRNA-Arg(CCU), competitive growth, 37 C, YPD
Outline: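 Start and end populations of a pooled competition were compared by 100-nucleotide paired-end sequencing of gene amplicons. The Saccharomyces cerevisiae strains carried tRNA-Arg(CCU) gene variants at the native genomic locus, synthesised with a 3% per-site mutation rate at 69 sites, and competed in YPD at 37°C for 24 hours in six parallel replicates. Darwinian fitness relative to wild type was based on the change in genotype frequencies. Genotypes required ≥ 100 starting reads, and estimates < 0.5 were set to 0.5.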

Row | Variant | yeast fitness
1 | GUUCCGUUGGCGUAAUGGUAACGCGUCUCCAUCCUAAGGAGAAGACUGCGGGUUCGAGUCACGUACGGAACG [C31A C61A] | ≤ 0.5
2 | GUUCCGUUGGCGUAAUGGUAACGCGUCUCCAUCCUAAGGAGAAGACUGCGGGUUCGAGUCGCGUACGGAACG [C31A C61G] | 0.812
3 | GUUCCGUUGGCGUAAUGGUAACGCGUCUCCAUCCUAAGGAGAAGACUGCGGGUUCGAGUCUCGUACGGAACG [C31A C61U] | 0.845
4 | GUUCCGUUGGCGUAAUGGUAACGCGUCUCCAUCCUAAGGAGAAGACUGCGGGUUCGAGUCCCGUCCGGAACG [C31A A65C] | 0.89
5 | GUUCCGUUGGCGUAAUGGUAACGCGUCUCCAUCCUAAGGAGAAGACUGCGGGUUCGAGUCCCGUGCGGAACG [C31A A65G] | 0.732
6 | GUUCCGUUGGCGUAAUGGUAACGCGUCUCCAUCCUAAGAAGAAGAUUGCGGGUUCGAGUCCCGUACGGAACG [C31A G39A C46U] | ≤ 0.5
7 | GUUCCGUUGGCGUAAUGGUAACGCGUCUCCAUCCUAAGGAGAAGAAUGCGGGUUCGAGUCCCGUUCGGAACG [C31A C46A A65U] | ≤ 0.5
8 | GUUCCGUUGGCGUAAUGGUAACGCGUCUCCAUCCUAAGGAGAAGAUUGCGGGUUCGAGUCCCGUACGGACCG [C31A C46U A70C] | 0.62
9 | GUUCCGUUGGCGUAAUGGUAACGCGUCUCCAUCCUAAGGAGAAGGCUGCGGAUUAGAGUCCCGUACGGAACG [C31A A45G G52A C55A] | ≤ 0.5
10 | GUUCCGUUGGCGUAAUGGUAACGCGUCUCCAUCCUAAGGAGACGACUGCGGGUUCGAGUCCUGUACGGAACG [C31A A43C C62U] | 0.998
11 | GUUCCGUUGGCGUAAUGGUAACGCGUCUCCAUGCUAAGGAGCAGACUACGGGUACGAGUCCCGUAAGGAACG [C31A C33G A42C G48A U54A C66A] | ≤ 0.5
12 | GUUCCGUUGGCGUAAUGGUAACGCGUCUCCAUCCUAAGGAGAAGAGUGCGGGUUCGAGUCCCGUACGGAACG [C31A C46G] | 0.852
13 | GUUCCGUUGGCGUAAUGGUAACGCGUCUCCAUCCUAAGGAGAAGAAUGCGGGUUCGAGUCCCGUACGGAACG [C31A C46A] | 0.853
14 | GUUCCGUUGGCGUAAUGGUAACGCGUCUCCAUCCUAAGGCGAAGACAGCGGGUUCGAGUCCCGAACGGAACG [C31A A40C U47A U64A] | ≤ 0.5
15 | GUUCCGUUGGCGUAAUGGUAACGCGUCUCCAUCCUAAGGAGAAGACUGCGGGUUCGAGUCCCGUUAGGAACG [C31A A65U C66A] | ≤ 0.5
16 | GUUCCGUUGGCGUAAUGGUAACGCGUCUCCAUCCUAAGGAGAGGACUGCGGGUUCGAGUCCCGUACGAAACG [C31A A43G G68A] | 0.657
17 | GUUCCGUUGGCGUAAUGGUAACGCGUCUCCAUCCUAAGGAGAAGACUGCGGGUUAGAGUCCCGUACAGAACG [C31A C55A G67A] | ≤ 0.5
18 | GUUCCGUUGGCGUAAUGGUAACGCGUCUCCAUCCUAAGGAGAAGACUGCGGGUUCGAGUCCGAUAGGGGACG [C31A C62G G63A C66G A69G] | ≤ 0.5
19 | GUUCCGUUGGCGUAAUGGUAACGCGUCUCCAUCCUAAGGAGAAGACUGCGGGUUCGGGUCCCGUACGAAACG [C31A A57G G68A] | ≤ 0.5

Row | Variant | yeast fitness
20 | GUUCCGUUGGCGUAAUGGUAACGCGUCUCCAUGCUUAGGAGAAGACUGCGGGUUCGAGUCCCGUACGGAACG [C31A C33G A36U] | 0.676
21 | GUUCCGUUGGCGUAAUGGUAACGCGUCUCCAUCCUAAAGAGAAGAUUGCGGGUUCGAGUCCCGUACGGAACG [C31A G38A C46U] | ≤ 0.5
22 | GUUCCGUUGGCGUAAUGGUAACGCGUCUCCAUCAUAAGGAGAAGACUGCGGGUUCGAGUCCCGUACGGAACG [C31A C34A] | 0.603
23 | GUUCCGUUGGCGUAAUGGUAACGCGUCUCCAUCCUAAGGUGAAGACUGCGGGGUCCAGUCCGGUACGGAACG [C31A A40U U53G G56C C62G] | ≤ 0.5
24 | GUUCCGUUGGCGUAAUGGUAACGCGUCUCCAUCGUAAGGAGAAGUCUGCGGGUUCGAGUCCCGUACGGAACG [C31A C34G A45U] | 0.591
25 | GUUCCGUUGGCGUAAUGGUAACGCGUCUCCAUCCUAAGGAGAAGACUGCGGGUUCGAGUCCAGUACGGACCG [C31A C62A A70C] | 0.548
26 | GUUCCGUUGGCGUAAUGGUAACGCGUCUCCAUCCUAAGGAGCAGAGUGCGGGUUCGAGUCCCGUACGGAACG [C31A A42C C46G] | 0.959
27 | GUUCCGUUGGCGUAAUGGUAACGCGUCUCCAUCCUAAGGAGAACACUGCGGGUUCGAGUCCCGUGCGGAACG [C31A G44C A65G] | 0.553
28 | GUUCCGUUGGCGUAAUGGUAACGCGUCUCCAUCCUAAGGAGAAGACUGCGGGUUCGUGUCCCGUACGGUACG [C31A A57U A69U] | ≤ 0.5
29 | GUUCCGUUGGCGUAAUGGUAACGCGUCUCCAUCCUAAGGAGAAGACUGUGGGUUCGAGUCUCGUACGGAACG [C31A C49U C61U] | 0.663
30 | GUUCCGUUGGCGUAAUGGUAACGCGUCUCCAUCCUAAGGAGAAGACUGCGGGUUCGAGUCGCGUACCGAGCG [C31A C61G G67C A70G] | ≤ 0.5
31 | GUUCCGUUGGCGUAAUGGUAACGCGUCUCCAUCCUAAGGAGAAGACUGCGGGUUCGAGUACCGUACGGAACG [C31A C60A] | 0.629
32 | GUUCCGUUGGCGUAAUGGUAACGCGUCUCCAUCCUAAGGAGAAGACUGCGGGUUCGAGUCCCGUCCUGAACG [C31A A65C G67U] | ≤ 0.5
33 | GUUCCGUUGGCGUAAUGGUAACGCGUCUCCAUCCUAAGGCGAAGACUGCGGGUUCGAGUCCCGUACGGAACG [C31A A40C] | 0.775
34 | GUUCCGUUGGCGUAAUGGUAACGCGUCUCCAUCCUAAGGAGAAGACUGCGGGUUCGGGUCUCGUACGGAACG [C31A A57G C61U] | ≤ 0.5
35 | GUUCCGUUGGCGUAAUGGUAACGCGUCUCCAUCCUAAGGCGAAGACUGCGGGUUCGAGUCCUGUACGGAACG [C31A A40C C62U] | 0.532
36 | GUUCCGUUGGCGUAAUGGUAACGCGUCUCCAUCCUAAGGAGAAGCCUGCGGGUUCGAGUCCUAAACGGAACG [C31A A45C C62U G63A U64A] | 0.521
37 | GUUCCGUUGGCGUAAUGGUAACGCGUCUCCAUUCUAAGGAGAAGACUGUGGGUUCGAGUCCCGUACGGAACG [C31A C33U C49U] | ≤ 0.5
